Source: ChEMBL document CHEMBL1124429, “Heterocyclic analogues of benzamide antiarrhythmic agents” (J Med Chem, 1989)
Where “and” joins values, the source holds several entries; their conditions need not be identical. Equal entries are not always repeated.

Experiments:
Canis familiaris [1] = species: Canis familiaris; assay: Percent change from control in the rate of rise of phase 0 of the action potential at 10 uM concentration on Canine Purkinje fibers.; parameters: species or system Canis lupus familiaris, Purkinje fiber; conditions: dog, in vitro
Canis familiaris [2] = species: Canis familiaris; assay: Maximum Percent change from control in the rate of rise of phase 0 of the action potential at 10 uM concentration on Canine Purkinje fibers.; assay type: functional, Canis lupus familiaris, Purkinje fiber; conditions: dog, in vitro
Outline: (§1)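 Isolated canine Purkinje fibers were superfused with physiological saline gassed with 95% O2/5% CO2 (pH 7.35–7.40) at 36 ± 0.5 °C. Paced at 1.0 Hz with 2-ms pulses at twice diastolic threshold. After up to 1 h stabilization, compounds were tested over 10^-8 to 10^-3 M, 30 min per concentration, one compound per fiber, with vehicle controls. Intracellular microelectrodes (3 M KCl) recorded Vmax and APD95; maximum percent change from control is reported with its concentration.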

Canis familiaris [3] = species: Canis familiaris; assay: Maximum Percent change from control in the rate of rise of phase 0 of the action potential at 30 uM concentration on Canine Purkinje fibers.; parameters: species or system Canis lupus familiaris, Purkinje fiber; conditions: dog, in vitro; outline: as §1
Canis familiaris [4] = species: Canis familiaris; assay: Maximum percent change in conduction time (CT) at 100 uM concentration tested on Canine ventricular muscle fibre; assay type: functional, Canis lupus familiaris, Muscle tissue
Outline: (§2)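 Canine right ventricular papillary muscle strips were superfused at 36 ± 0.5 °C with saline gassed with 95% O2/5% CO2. Diastolic threshold was found with 2-ms stimuli at 4000 ms cycle length, then pacing at 4× threshold for 60 min equilibration. FRP was measured at 1000 ms cycle length by S1-S2 premature stimulus after every tenth S1. Conduction time came from a bipolar electrogram. Various compound concentrations were tested, one compound per strip, with vehicle controls. Percent change from control was taken at 10 µM, or the maximum change with its concentration; for N ≥ 3, mean with range.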

Canis familiaris [5] = species: Canis familiaris; assay: Percent change from control in conduction time (CT) at uM concentration tested on Canine ventricular muscle fibre.; M is minimal(<10% change in CT); assay type: functional; conditions: Canis lupus familiaris; Muscle tissue; outline: as §2
Canis familiaris [6] = species: Canis familiaris; assay: Maximum percent change in repolarization at 100 uM concentration on Canine Purkinje fibers.; assay type: functional, Canis lupus familiaris, Purkinje fiber; outline: as §1
Canis familiaris [7] = species: Canis familiaris; assay: Maximum percent change in repolarization at 10 uM concentration on Canine Purkinje fibers.; assay type: functional, Canis lupus familiaris, Purkinje fiber; outline: as §1
Canis familiaris [8] = species: Canis familiaris; assay: Percent change in repolarization at 10 Purkinje fibers.; value ranges from 5-16; assay type: functional, Canis lupus familiaris, Purkinje fiber
Outline: (§3)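 Canine Purkinje fibers were held in oxygenated (95% O2–5% CO2) physiological saline, pH 7.35–7.40, at 36 ± 0.5 °C and paced at 1.0 Hz with 2-ms pulses at twice diastolic threshold. Intracellular microelectrodes (3 M KCl) recorded Vmax and APD95 simultaneously. After up to 1 h of stabilization, compounds were tested from 10^-8 to 10^-3 M with 30 min per concentration. One compound per fiber, with vehicle controls. For N ≥ 3, values are the mean with the range.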

Canis familiaris [9] = species: Canis familiaris; assay: Maximum percent change in functional refractory period (FRP) at 1 uM on Canine ventricular muscle fibre.; parameters: species or system Canis lupus familiaris, Muscle tissue; outline: as §2
Canis familiaris [10] = species: Canis familiaris; assay: Percent change from control in the functional refractory period (FRP) at 10 uM conc. on Canine ventricular muscle fibre.; parameters: species or system Canis lupus familiaris, Muscle tissue; outline: as §2
Cavia porcellus [11] = species: Cavia porcellus; assay: Concentration of compound which gives a 20% decrease in contractile force was tested from individual experiments on papillary muscle of guinea pig, activity was expressed as EC-20.; assay type: functional; conditions: Muscle tissue
Outline: (§4)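 Contractile force measured in an isolated cardiac muscle preparation. Value is the concentration giving a 20% decrease in force of contraction. NR marks that this decrease was not reached. Values come from individual experiments; for N ≥ 3, the mean is given with the range.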

Canis familiaris [12] = species: Canis familiaris; assay: Percent change from control in the rate of rise of phase 0 of the action potential at 10 uM concentration on Canine Purkinje fibers.; value ranges from -36.0-1.0; parameters: species or system Canis lupus familiaris, Purkinje fiber; conditions: dog, in vitro
Canis familiaris [13] = species: Canis familiaris; assay: Maximum Percent change from control in the rate of rise of phase 0 of the action potential at 100 uM concentration on Canine Purkinje fibers.; assay type: Canis lupus familiaris, Purkinje fiber; conditions: dog, in vitro; outline: as §1
Canis familiaris [14] = species: Canis familiaris; assay: Maximum percent change in conduction time (CT) at 1 uM concentration tested on Canine ventricular muscle fibre; assay type: functional, Canis lupus familiaris, Muscle tissue; outline: as §2
Canis familiaris [15] = species: Canis familiaris; assay: Percent change from control in conduction time (CT) at 10 uM concentration tested on Canine ventricular muscle fibre.; M is minimal(<10% change in CT); assay type: functional; conditions: Canis lupus familiaris, Muscle tissue; outline: as §2
Canis familiaris [16] = species: Canis familiaris; assay: Maximum percent change in repolarization at 0.1 uM concentration on Canine Purkinje fibers.; assay type: functional, Canis lupus familiaris, Purkinje fiber; outline: as §1
Canis familiaris [17] = species: Canis familiaris; assay: Maximum percent change in repolarization at 1 uM concentration on Canine Purkinje fibers.; assay type: functional, Canis lupus familiaris, Purkinje fiber; outline: as §1
Canis familiaris [18] = species: Canis familiaris; assay: Percent change in repolarization at 10 Purkinje fibers; value ranges from 3-4.; assay type: functional, Canis lupus familiaris, Purkinje fiber; outline: as §3
Canis familiaris [19] = species: Canis familiaris; assay: Percent change in functional refractory period (FRP) at 10 uM on Canine ventricular muscle fibre.; parameters: species or system Canis lupus familiaris, Muscle tissue
Canis familiaris [20] = species: Canis familiaris; assay: Maximum percent change in functional refractory period (FRP) at 100 uM on Canine ventricular muscle fibre.; parameters: species or system Canis lupus familiaris, Muscle tissue; outline: as §2
Cavia porcellus [21] = species: Cavia porcellus; assay: Concentration of compound which gives a 20% decrease in contractile force was tested from individual experiment on papillary muscle of guinea pig, activity was expressed as EC-20.; NR is not reached.; assay type: functional; conditions: Muscle tissue; outline: as §4
Canis familiaris [22] = species: Canis familiaris; assay: Percent change in repolarization at 10 Purkinje fibers.; value ranges from 9-18; assay type: functional, Canis lupus familiaris, Purkinje fiber; outline: as §3

| Vmax (Canis familiaris [1]) [%] | Vmax (Canis familiaris [2]) [%] | Vmax (Canis familiaris [3]) [%] | Vmax (Canis familiaris [13]) [%] | SMILES | CT (Canis familiaris [4]) [%] | APD95 (Canis familiaris [6]) [%] | APD95 (Canis familiaris [7]) | FRP (Canis familiaris [10]) [%] | EC20 (Cavia porcellus [11]) [µM] | CT (Canis familiaris [15]) | FRP (Canis familiaris [20]) [%] | also measured |
| --- | --- | --- | --- | --- | --- | --- | --- | --- | --- | --- | --- | --- |
| -7 | -13 | -13 | – | CCN(CC)CCCNC(=O)c1cc2ccccc2[nH]1 | -11 | -14 | 16% | 5 | 26 | – | – | CT (Canis familiaris [5]): Minimal; APD95 (Canis familiaris [8]): 9.6%; FRP (Canis familiaris [9]): 5% |
| – | – | -14 | -37 | CCN(CC)CCCNC(=O)c1c(C)[nH]c(C)c1C | – | – | 4% | – | – | Minimal | 16 | Vmax (Canis familiaris [12]): -13%; CT (Canis familiaris [14]): -3%; APD95 (Canis familiaris [16]): 5%; APD95 (Canis familiaris [17]): 6%; APD95 (Canis familiaris [18]): 3.7%; FRP (Canis familiaris [19]): 4%; EC20 (Cavia porcellus [21]): Not reached |
| -2.3 | 5 | -6 | -35 | CCN(CC)CCNC(=O)c1cc2ccccc2[nH]1 | 15 | -24 | 16% and 18% | 15 | 16 | Minimal | 24 | APD95 (Canis familiaris [22]): 14.3% |
